Structures are written as SMILES. Unmarked numbers belong to inactive results. Calls of active or inactive are those of the source.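 The calls were made as follows, unless noted: active = viability at or below 30% in both replicate assays; inconclusive = viability at or below 30% in just one of the two assays; inactive = the rest.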

The first test is described as follows: HUVEC growth inhibition – cell-based, human, primary screen (AID 575).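 Also: 100% = median of untreated cell wells with 0.1% DMSO on each plate.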 The settings on record: HUVEC proliferation, CellTiter-Glo luminescence, 72 h; at 10 µM; hits give low values. The gist of the method: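 System – primary HUVEC, no more than 12 passages · Medium – Low-serum (2% FBS) EBM, supplemented · Times – 72 h exposure, 37 °C, 5% CO2, 30 min RT equilibration · Measured by – luminescent ATP assay · Read-out – % viability relative to median vehicle-well signal on each plate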
Consider `CC1=C(C(=O)OCCOC(C)C)C(c2cc3c(cc2Br)OCO3)C2=C(CCCC2=O)N1` (stereo not given), for which the viability was 86.2%.
On the same count and under the same terms, in the case of `O=C(NCC(c1cccnc1)N1CCN(c2ccccc2)CC1)c1ccc2c(c1)OCO2` (stereo not given) it was 105%.
The same measure, in the same setting: in the case of `CCOC(=O)C(NC(C)=O)(NS(=O)(=O)c1ccccc1)C(F)(F)F` (stereo not given) it was 101%; in that of `CC(C)(C)Nc1nc(NC(C)(C)C)nc(-n2ccnc2)n1`, 69%; in that of `Cc1nc2c3cnn(-c4ccccc4)c3ncn2n1`, 79.6%.
The same measure, in the same setting: in the case of `CCOC(=O)C1CCN(c2c(Nc3ccc4c(c3)OCCO4)c(=O)c2=O)CC1` it was 88%; in that of `Cc1ccc(SCc2[nH]nc3c2C(c2ccc(C)o2)C(C#N)=C(N)O3)cc1` (stereo not given), 74.3%; in that of `CCOC(=O)N1CCN(C(=O)CCc2ccc(S(=O)(=O)NCCc3ccccc3)cc2)CC1`, 87.2%.
Take `O=C(CSc1nnnn1-c1ccc(Cl)cc1)NC(=O)Nc1ccc2c(c1)OCCO2`: the viability was 66.9%.
Same read-out and setting: in the case of `CCCCn1c(CN2CCN(c3cccc(Cl)c3)CC2)nc2c1c(=O)n(C)c(=O)n2C` it was 66.9%; in that of `COc1ccc(Cn2c(CCCO)nc3ccccc32)cc1OC`, 105%.
Same read-out and setting: in the case of `CC1(C)NC(=O)N(CC(O)CN(Cc2ccccc2)Cc2ccccc2)C1=O` (stereo not given) it was 108%; in that of `Cc1cc(C)n(C(=O)CNC(=O)C2COc3ccccc3O2)n1` (stereo not given), 87.2%; in that of `CCOC(=O)c1ccc2[nH]c(C)c(CN3CCN(C)CC3)c(=O)c2c1`, 97.9%.
Same read-out and setting: in the case of `Cc1cc(=O)n(C)c(=O)n1CCCNc1ccccc1` it was 83.7%.
In the case of `S=c1[nH]nc(-c2cccc(Br)c2)o1`, the viability was 88.2%.
In the case of `Cc1ccc(S(=O)(=O)N2CCN(CCO)CC2)cc1-c1nnc2c3ccccc3c(C)nn12`, the viability was 99.4%.
Still for that read-out and setting: in the case of `CC1=C(C(=O)Nc2ccccc2)C(c2ccco2)C(C#N)=C(SCC(=O)Nc2cccc(C)c2C)N1` (stereo not given) it was 77.1%; in that of `CCOC(=O)c1cc(CC)sc1NC(=O)CCC(=O)O`, 96%.
On to `O=C(NCC(c1cccnc1)N1CCOCC1)c1cccs1` (stereo not given), for which the viability was 89.6%.
Turning to `O=c1cc(-c2ccccc2)[nH]c2nc3ccccc3n12`, the viability was 35.5%.
The same measure, in the same setting: in the case of `O=C(c1ccccc1-c1ccccc1)N1CCN(c2ccccn2)CC1` it was 58.8%.
On the same count and under the same terms, in the case of `CCc1ccccc1NC(=O)CSc1nc2n[nH]c(C)c2c(=N)n1-c1ccc(OC)cc1` it was 66.4%.
On the same count and under the same terms, in the case of `Cc1cccc(C)c1NC(=O)CC(NCc1ccco1)C(=O)O` (stereo not given) it was 118%; in that of `Cc1noc(NS(=O)(=O)c2ccc(N3C(=O)c4ccccc4C3=O)cc2)c1C`, 99.1%; in that of `O=C(NC(C(=O)c1ccccc1)n1ccc(=O)[nH]c1=O)c1ccccc1` (stereo not given), 98.8%.
On to `CCc1nnc(NC(=O)NCN2C(=O)C3C4C=CC(C4)C3C2=O)s1` (stereo not given), for which the viability is 84.4%.
Still for that read-out and setting: in the case of `Cc1cc(C)c(C)c(S(=O)(=O)Nc2ccc(O)cc2)c1C` it was 96.6%; in that of `COc1cccc(C(c2nnnn2CCc2ccccc2)N2CCN(c3ccccc3)CC2)c1OC` (stereo not given), 109%; in that of `O=C(CSc1nc(-c2ccccc2)cs1)NCc1ccco1`, 103%.
With `Cc1cccc2cc(CN(CCCO)C(=O)Nc3ccc(Cl)cc3)c(=O)[nH]c12`, the viability was 67.9%.
Same read-out and setting: in the case of `O=C(O)c1oc2ccccc2c1-n1cccc1` it was 102%.
For `O=C1CCc2cc(S(=O)(=O)N3CCC(C(=O)Nc4nccs4)CC3)ccc2N1`, the viability is 110%.
Consider `CC(=O)N1C(=O)C2(C(C#N)=C(N)Oc3cc(C)oc(=O)c32)c2ccccc21` (stereo not given), for which the viability was 95.9%.
Still for that read-out and setting: in the case of `CCOc1ccc(C(=O)N2CCN(c3ccccc3)CC2)cc1OCC` it was 90%; in that of `O=C(Cn1cnc2c(nnn2Cc2ccccc2)c1=O)c1ccc(Cl)cc1`, 84.5%; in that of `CCCNS(=O)(=O)c1ccc(OCC(=O)NCc2ccc3c(c2)OCO3)cc1`, 88.2%.
`COCCN(C(=O)CCC(=O)Nc1ccccn1)C(C(=O)NC1CCCC1)c1ccc(OC)cc1` (stereo not given): the viability was 94.6%.
Consider `Cn1c(=O)n(CC(=O)OCc2ccccc2)c(=O)c2c1nc1n2CCCN1C1CCCCC1`, for which the viability was 96.4%.
Turning to `CCOc1ccc(-c2nnn(CCC(=O)O)n2)cc1OC`, the viability is 104%.

A further test can be described thus: H69AR cell proliferation blockers – human, duplicate replicates, primary screen (AID 580;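 active = viability at or under a set limit in both replicates, limit being median viability minus 3 SD, cut at about 48% in these data, passing the limit was not always enough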;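 also: 100% = mean luminescence of untreated wells and 0% = no signal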). The settings on record: H69AR lung tumor cells viability, ATP luminescence, 72 h; at 10 µM; hits give low values.
As to `CC1=C(C(=O)OCCOC(C)C)C(c2cc3c(cc2Br)OCO3)C2=C(CCCC2=O)N1` (stereo not given), the viability is 80.8%.
The same measure, in the same setting: in the case of `O=C(NCC(c1cccnc1)N1CCN(c2ccccc2)CC1)c1ccc2c(c1)OCO2` (stereo not given) it was 90.8%; in that of `CCOC(=O)C(NC(C)=O)(NS(=O)(=O)c1ccccc1)C(F)(F)F` (stereo not given), 100%; in that of `CC(C)(C)Nc1nc(NC(C)(C)C)nc(-n2ccnc2)n1`, 88.6%.
In the case of `Cc1nc2c3cnn(-c4ccccc4)c3ncn2n1`, the viability was 96.7%.
The same measure, in the same setting: in the case of `CCOC(=O)C1CCN(c2c(Nc3ccc4c(c3)OCCO4)c(=O)c2=O)CC1` it was 88.4%; in that of `Cc1ccc(SCc2[nH]nc3c2C(c2ccc(C)o2)C(C#N)=C(N)O3)cc1` (stereo not given), 76.8%; in that of `CCOC(=O)N1CCN(C(=O)CCc2ccc(S(=O)(=O)NCCc3ccccc3)cc2)CC1`, 101%.
Consider `O=C(CSc1nnnn1-c1ccc(Cl)cc1)NC(=O)Nc1ccc2c(c1)OCCO2`, for which the viability was 75.5%.
On the same count and under the same terms, in the case of `CCCCn1c(CN2CCN(c3cccc(Cl)c3)CC2)nc2c1c(=O)n(C)c(=O)n2C` it was 74.7%; in that of `COc1ccc(Cn2c(CCCO)nc3ccccc32)cc1OC`, 102%; in that of `CC1(C)NC(=O)N(CC(O)CN(Cc2ccccc2)Cc2ccccc2)C1=O` (stereo not given), 92.6%.
Turning to `Cc1cc(C)n(C(=O)CNC(=O)C2COc3ccccc3O2)n1` (stereo not given), the viability is 97.1%.
The same measure, in the same setting: in the case of `CCOC(=O)c1ccc2[nH]c(C)c(CN3CCN(C)CC3)c(=O)c2c1` it was 91.4%.
On the same count and under the same terms, in the case of `Cc1cc(=O)n(C)c(=O)n1CCCNc1ccccc1` it was 99.9%; in that of `S=c1[nH]nc(-c2cccc(Br)c2)o1`, 96.1%; in that of `Cc1ccc(S(=O)(=O)N2CCN(CCO)CC2)cc1-c1nnc2c3ccccc3c(C)nn12`, 96.2%.
Still for that read-out and setting: in the case of `CC1=C(C(=O)Nc2ccccc2)C(c2ccco2)C(C#N)=C(SCC(=O)Nc2cccc(C)c2C)N1` (stereo not given) it was 47.5% (active); in that of `CCOC(=O)c1cc(CC)sc1NC(=O)CCC(=O)O`, 93.8%.
With `O=C(NCC(c1cccnc1)N1CCOCC1)c1cccs1` (stereo not given), the viability is 92.5%.
Consider `O=c1cc(-c2ccccc2)[nH]c2nc3ccccc3n12`, for which the viability was 9.48% (active).
As for `O=C(c1ccccc1-c1ccccc1)N1CCN(c2ccccn2)CC1`, the viability is 16% (active).
On the same count and under the same terms, in the case of `CCc1ccccc1NC(=O)CSc1nc2n[nH]c(C)c2c(=N)n1-c1ccc(OC)cc1` it was 80%; in that of `Cc1cccc(C)c1NC(=O)CC(NCc1ccco1)C(=O)O` (stereo not given), 109%; in that of `Cc1noc(NS(=O)(=O)c2ccc(N3C(=O)c4ccccc4C3=O)cc2)c1C`, 107%.
Same read-out and setting: in the case of `O=C(NC(C(=O)c1ccccc1)n1ccc(=O)[nH]c1=O)c1ccccc1` (stereo not given) it was 91.2%; in that of `CCc1nnc(NC(=O)NCN2C(=O)C3C4C=CC(C4)C3C2=O)s1` (stereo not given), 95.5%; in that of `Cc1cc(C)c(C)c(S(=O)(=O)Nc2ccc(O)cc2)c1C`, 96.8%.
In the case of `COc1cccc(C(c2nnnn2CCc2ccccc2)N2CCN(c3ccccc3)CC2)c1OC` (stereo not given), the viability is 83.1%.
`O=C(CSc1nc(-c2ccccc2)cs1)NCc1ccco1`: the viability was 94.8%.
Still for that read-out and setting: in the case of `Cc1cccc2cc(CN(CCCO)C(=O)Nc3ccc(Cl)cc3)c(=O)[nH]c12` it was 77.1%; in that of `O=C(O)c1oc2ccccc2c1-n1cccc1`, 96.8%; in that of `O=C1CCc2cc(S(=O)(=O)N3CCC(C(=O)Nc4nccs4)CC3)ccc2N1`, 85.3%.
In the case of `CC(=O)N1C(=O)C2(C(C#N)=C(N)Oc3cc(C)oc(=O)c32)c2ccccc21` (stereo not given), the viability was 88.1%.
In the case of `CCOc1ccc(C(=O)N2CCN(c3ccccc3)CC2)cc1OCC`, the viability was 83.5%.
For `O=C(Cn1cnc2c(nnn2Cc2ccccc2)c1=O)c1ccc(Cl)cc1`, the viability was 97.1%.
Same read-out and setting: in the case of `CCCNS(=O)(=O)c1ccc(OCC(=O)NCc2ccc3c(c2)OCO3)cc1` it was 94.1%.
Still for that read-out and setting: in the case of `COCCN(C(=O)CCC(=O)Nc1ccccn1)C(C(=O)NC1CCCC1)c1ccc(OC)cc1` (stereo not given) it was 111%.
Still for that read-out and setting: in the case of `Cn1c(=O)n(CC(=O)OCc2ccccc2)c(=O)c2c1nc1n2CCCN1C1CCCCC1` it was 78.7%.
Regarding `CCOc1ccc(-c2nnn(CCC(=O)O)n2)cc1OC`, the viability was 102%.

For the origin of these results see PubChem BioAssay.
